The IC50 is the concentration needed to halve the response being measured.

For 5 compounds, IC50 results are on record in ChEMBL document CHEMBL1240396, “In vitro sensitivities of Plasmodium falciparum to different antimalarial drugs in Uganda” (Antimicrob Agents Chemother, 2010).

Assay [1] relates to Plasmodium falciparum. Description: Antimicrobial activity against chloroquine-resistant Plasmodium falciparum W2 by ELISA. For orientation: ELISA stands for enzyme-linked immunosorbent assay.
The subject of assay [2] is Plasmodium falciparum. Description: Antimicrobial activity against Plasmodium falciparum by ELISA. In kind it is functional, organism-based. The method in brief: (§1)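 Fresh patient isolates, taken before therapy, washed in RPMI 1640, diluted with group O erythrocytes to 0.05% parasitemia, ~2% PCV with 0.5% Albumax II. Added to dried predosed wells with seven duplicate 2-fold dilutions (CQ 15.7–1,002 nM; MDAQ 6.25–400 nM; QN 15.4–985 nM; DHA 0.13–8.5 nM; LM 0.2–12.5 nM; PQ 1.6–100 nM). Incubated 72 h, 37°C, 5% CO2, then freeze-thawed. HRP-2 ELISA (A450) compared against drug-free wells. IC50 from nonlinear regression.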

In assay [3] the test system is Plasmodium falciparum. Description: Antimicrobial activity against chloroquine-resistant Plasmodium falciparum K1 by ELISA. The class given is functional, organism-based. The method in brief: (§2)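 Reference laboratory lines run as controls. Drug-predosed wells held seven duplicate 2-fold dilutions (CQ 15.7–1,002 nM; MDAQ 6.25–400 nM; QN 15.4–985 nM; DHA 0.13–8.5 nM; LM 0.2–12.5 nM; PQ 1.6–100 nM). Incubated 72 h, 37°C, 5% CO2, freeze-thawed, and HRP-2 measured by ELISA at A450 against drug-free wells. IC50 by nonlinear regression.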

In assay [4] the test system is Plasmodium falciparum. Description: Antimicrobial activity against chloroquine-sensitive Plasmodium falciparum D6 by ELISA. In kind it is functional, organism-based. The method in brief: as §2
For assay [5], the system named is Plasmodium falciparum. Description: Antimicrobial activity against chloroquine-sensitive Plasmodium falciparum HB3 by ELISA.
Assay [6] deals with Plasmodium falciparum. The assay can be described thus: Antimicrobial activity against Plasmodium falciparum harboring mdr1 N86Y/D1246Y/Y184F mutant gene by ELISA. The class given is functional, organism-based. The method in brief: as §1

In the case of `C[C@H]1[C@@H](O)O[C@@H]2O[C@@]3(C)CC[C@H]4[C@H](C)CC[C@@H]1[C@@]24OO3` [ARTENIMOL], the IC50 in the assay with Plasmodium falciparum [1] was found to be 0.41 nM; with Plasmodium falciparum [2], 0.55 nM; in the assay with Plasmodium falciparum [3] it was 0.49 nM; in the assay on Plasmodium falciparum [4], 0.79 nM; in the assay on Plasmodium falciparum [5] it was 0.71 nM.
For the compound `CCNCc1cc(Nc2ccnc3cc(Cl)ccc23)ccc1O` [DESETHYL AMODIAQUINE], the IC50 worked out at 268 nM in the assay with Plasmodium falciparum [1]; 66.4 nM in the assay with Plasmodium falciparum [2]; 262 nM in the assay with Plasmodium falciparum [3]; 30.9 nM in the assay on Plasmodium falciparum [4]; 29.8 nM in the assay on Plasmodium falciparum [5]; 6.3 nM in the assay on Plasmodium falciparum [6].
On to `CCCCN(CCCC)CC(O)c1cc(Cl)cc2c1-c1ccc(Cl)cc1/C2=C/c1ccc(Cl)cc1` (stereo not drawn) [LUMEFANTRINE], for which the IC50 in the assay on Plasmodium falciparum [1] came to 0.45 nM; in the assay with Plasmodium falciparum [2] it was 0.51 nM; in the assay on Plasmodium falciparum [3], 0.31 nM; in the assay with Plasmodium falciparum [4], 1.82 nM; with Plasmodium falciparum [5], 1.41 nM; in the assay on Plasmodium falciparum [6], 0.19 nM.
On to `Clc1ccc2c(N3CCN(CCCN4CCN(c5ccnc6cc(Cl)ccc56)CC4)CC3)ccnc2c1` [PIPERAQUINE], for which the concentration for half-maximal inhibition (IC50) is 6.1 nM in the assay on Plasmodium falciparum [2]; 12.5 nM in the assay with Plasmodium falciparum [3]; 6.26 nM with Plasmodium falciparum [4]; 10.5 nM in the assay with Plasmodium falciparum [5]; 1.6 nM with Plasmodium falciparum [6].
Regarding `C=C[C@H]1CN2CC[C@H]1C[C@H]2[C@H](O)c1ccnc2ccc(OC)cc12` [QUININE], the IC50 in the assay on Plasmodium falciparum [1] turned out to be 491 nM; with Plasmodium falciparum [2], 94.4 nM; in the assay with Plasmodium falciparum [3], 276 nM; with Plasmodium falciparum [4] it was 107 nM; with Plasmodium falciparum [5], 236 nM; in the assay on Plasmodium falciparum [6], 15.4 nM.
